According to paper PMC3082038 (Cancer Chemotherapy and Pharmacology, 2010):

Experiments:
ELAM-1 = experiment: Angiogenesis-related factor: ELAM-1; format: in vivo, human
How it was run: (§1)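 Plasma and urine were collected from patients before treatment and after day 8 and day 28 of oral test compound dosing, and analysed at a central commercial laboratory. ELISA kits were used for human VEGF (plasma and urine), ELAM-1, VCAM-1 and soluble t-PA. Soluble PAI-1 was measured by latex photometric immunoassay. Values are reported as median (range) per time point.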

[1] = 100 mg/m^2 after meals, previous clinical study; cited from earlier work
solid tumors = experiment: Antitumor effect; format: in vivo, human
[2] = Urinary excretion of TSU-68; format: in vivo, human; settings: all dose levels
How it was run: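 Urine was collected in 0–12 h (b.i.d.) or 0–6/0–12 h (t.i.d.) intervals after selected doses, plus pre-dose and up to 24 h after the final sampled dose. Drug was measured by validated HPLC-UV (LLOQ 0.1 μg/ml), and excretion was expressed as % of dose.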

PAI-1 = experiment: Angiogenesis-related factor: PAI-1; format: in vivo, human
How it was run: as §1

VCAM-1 = experiment: Angiogenesis-related factor: VCAM-1; format: in vivo, human
How it was run: as §1

## Cc1[nH]c(/C=C2\C(=O)Nc3ccccc32)c(C)c1CCC(=O)O [TSU-68, (Z)-5-[(1,2-dihydro-2-oxo-3H-indol-3-ylidene)methyl]-2,4-dimethyl-1H-pyrrole-3-propanoic acid]
ELAM-1; day 8, 23 patients
  ELAM-1, median: 50 ng/mL
  ELAM-1, range: 13 to 136 ng/mL
ELAM-1; day 28, 22 patients
  ELAM-1, median: 45.5 ng/mL
  ELAM-1, range: 17 to 114 ng/mL
[1]
  Absolute bioavailability: 42%
Solid tumors; 10/23 evaluable patients
  NC patients: 43.5%
Solid tumors; 10/23 patients
  Tumor control rate: 43.5%
Solid tumors; 23 evaluable patients
  PR patient: not found
Solid tumors; Pt 1, Cervical ca., b.i.d. 200 mg/m^2 (800 mg/day)
  TTP (time to progression): 162 days
Solid tumors; Pt 2, NSCLC, b.i.d. 200 mg/m^2 (800 mg/day)
  TTP (time to progression): 64 days
Solid tumors; Pt 4, SCLC, b.i.d. 400 mg/m^2 (1,200 mg/day)
  TTP (time to progression): ≥ 29 days
Solid tumors; Pt 8, Cholecystis ca., b.i.d. 400 mg/m^2 (1,200 mg/day)
  TTP (time to progression): 61 days
Solid tumors; Pt 9, NSCLC, b.i.d. 400 mg/m^2 (1,200 mg/day)
  TTP (time to progression): ≥ 29 days
Solid tumors; Pt 14, Soft tissue sa., t.i.d. 200 mg/m^2 (600 mg/day)
  TTP (time to progression): ≥ 254 days
Solid tumors; Pt 17, NSCLC, t.i.d. 200 mg/m^2 (1,200 mg/day)
  TTP (time to progression): 65 days
Solid tumors; Pt 19, NSCLC, t.i.d. 400 mg/m^2 (2,400 mg/day)
  TTP (time to progression): ≥ 28 days
Solid tumors; Pt 20, Colon ca., t.i.d. 400 mg/m^2 (1,800 mg/day)
  TTP (time to progression): ≥ 217 days
Solid tumors; Pt 23, Colon ca., t.i.d. 400 mg/m^2 (1,800 mg/day)
  TTP (time to progression): ≥ 28 days
Solid tumors; all dose levels
  Median survival period: 218 days
  Median time to progression: 28 days
[2]
  Urinary excretion of TSU-68: below 1 % of dose
PAI-1; PD patients (13 pts.), Wilcoxon signed rank-sum test
  Change of PAI-1 at day 28 compared to baseline: significantly increasing
PAI-1; day 8, 23 patients
  PAI-1, median: 28 ng/mL
  PAI-1, range: 11 to 92 ng/mL
PAI-1; day 28, 22 patients
  PAI-1, median: 31 ng/mL
  PAI-1, range: 11 to 120 ng/mL
VCAM-1; day 8, 23 patients
  VCAM-1, median: 562 ng/mL
  VCAM-1, range: 303–1,140 ng/ml
VCAM-1; day 28, 22 patients
  VCAM-1, median: 545.5 ng/mL
  VCAM-1, range: 355 to 988 ng/mL
